This passage reports Ke, Selectivity ratio and Ratio results from ChEMBL document CHEMBL1125157, “Synthesis and biological evaluation of 14-alkoxymorphinans. 3. Extensive study on cyprodime-related compounds” (J Med Chem, 1990).

For assay [1], the target named is Kappa-type opioid receptor (Mus musculus) (UniProt P33534). As to the kind of experiment: Antagonistic activity (Ke) at Opioid receptor kappa 1 was determined against ethylketocyclazocine in the mouse vas deferens (MVD). Format: functional, tissue-based. The method, boiled down: (§1)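 Mouse vas deferens antagonism was measured against normorphine (μ), ethylketocyclazocine (κ) or DADLE (δ in this tissue). Ke = [antagonist]/(DR − 1), where DR is the ratio of equiactive agonist concentrations with and without antagonist. Antagonist concentrations were chosen to give a dose ratio between 3 and 10 against the relevant agonist.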

The target in assay [2] is T1, Opioid receptors; mu & delta (Homo sapiens) (UniProt P41143+P35372). As to the kind of experiment: Selectivity ratio was determined using the Ke value of Opioid receptor delta 1 to that of Opioid receptor mu 1. The method, boiled down:
(§2)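 Selectivity is the ratio of Ke values from mouse vas deferens antagonism, with Ke = [antagonist]/(DR − 1). DADLE gave the δ value, ethylketocyclazocine the κ value and normorphine the μ value. Antagonist concentrations gave a dose ratio of 3–10.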

Assay [3] concerns the target Mu-type opioid receptor (Homo sapiens) (UniProt P35372). As to the kind of experiment: Agonist potency against mu opioid receptor expressed as the ratio of the ED40 concentrations of the DADLE and compound in guinea pig ileum; NA= No agonist activity detected. The format is functional, tissue-based. The method, boiled down: (§3)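 Agonist activity tested on electrically stimulated isolated tissue twitch (mouse vas deferens and guinea pig ileum). ED40 is the concentration giving 40% inhibition of twitch height. Potency is given as the ratio of the ED40 of the reference agonist (normorphine, ethylketocyclazocine or DADLE) to that of the test compound. TS marks a curve too shallow to reach 40% inhibition. NA means no agonist activity was detected.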

Assay [4] deals with Delta-type opioid receptor (Mus musculus) (UniProt P32300). As to the kind of experiment: Antagonistic activity (Ke) at Opioid receptor delta 1 was determined against DADLE in the mouse vas deferens (MVD). The format is functional, tissue-based. In short, it runs like this: as §1
Assay [5] deals with Opioid receptors; mu & kappa (Homo sapiens) (UniProt P41145+P35372). As to the kind of experiment: Selectivity ratio was determined using the Ke value of kappa receptor to that of mu receptor. In short, it runs like this: as §2
The target in assay [6] is Mu-type opioid receptor (Mus musculus) (UniProt P42866). As to the kind of experiment: Antagonistic activity (Ke) against nor-morphine and Opioid receptor mu 1 of mouse vas deferens assay. Format: functional, tissue-based. The method, boiled down:
as §1

Assay [7] has as its target Mu-type opioid receptor (Homo sapiens) (UniProt P35372). The experiment in a line: Agonist potency against mu opioid receptor expressed as the ratio of the ED40 concentrations of the ethylketocyclazocin and compound in guinea pig ileum. The format is functional, tissue-based. In short, it runs like this:
as §3

The target is the same in assay [8]. The experiment in a line: Agonist potency against mu opioid receptor expressed as the ratio of the ED40 concentrations of the normorphine and compound in guinea pig ileum; TS= Too shallow to estimate ED40. The format is functional, tissue-based. The method, boiled down:
as §3

For assay [9] the target is unchanged. As to the kind of experiment: Agonist potency against mu opioid receptor expressed as the ratio of the ED40 concentrations of the normorphine and compound in guinea pig ileum; NA= No agonist activity detected. Format: functional, tissue-based. In short, it runs like this:
as §3

Assay [10] has as its target Mu-type opioid receptor (Cavia porcellus) (UniProt P97266). The experiment in a line: Agonist potency against Opioid receptor mu 1 expressed as the ratio of the ED40 concentrations of the ethylketocyclazocin and compound in guinea pig ileum TS= Too shallow to estimate ED40. Format: functional, tissue-based. In short, it runs like this:
as §3

Assay [11] shares this target. As to the kind of experiment: Agonist potency against Opioid receptor mu 1 expressed as the ratio of the ED40 concentrations of the ethylketocyclazocin and compound in guinea pig ileum. Format: functional, tissue-based. In short, it runs like this:
as §3

Assay [12] deals with Mu-type opioid receptor (Mus musculus) (UniProt P42866). The experiment in a line: (§4) Agonist potency against Opioid receptor mu 1 expressed as the ratio of the ED40 concentrations of the normorphine and compound in guinea pig ileum; NA= No agonist activity detected. The format is functional, tissue-based. The method, boiled down:
as §3

Assay [13] concerns the target Mu-type opioid receptor (Cavia porcellus) (UniProt P97266). The description is as §4. Format: functional, tissue-based. In short, it runs like this:
as §3

The target in assay [14] is Delta-type opioid receptor (Mus musculus) (UniProt P32300). The experiment in a line: Antagonistic activity (Ke) at Opioid receptor delta 1 was determined against DADLE in the mouse vas deferens (MVD) method. The format is functional, tissue-based. In short, it runs like this:
as §1

The target in assay [15] is Mu-type opioid receptor (Homo sapiens) (UniProt P35372). As to the kind of experiment: Agonist potency against mu opioid receptor expressed as the ratio of the ED40 concentrations of the ethylketocyclazocin and compound in guinea pig ileum TS= Too shallow to estimate ED40. The format is functional, tissue-based. The method, boiled down: as §3
Assay [16] addresses T1, Opioid receptors; mu & delta (Homo sapiens). The experiment in a line: Selectivity ratio was determined using the Ke value of Opioid receptor delta 1 to that of mu receptor. The method, boiled down: as §2
The target in assay [17] is Mu-type opioid receptor (Homo sapiens) (UniProt P35372). As to the kind of experiment: Agonist potency against mu opioid receptor expressed as the ratio of the ED40 concentrations of the DADLE and compound in guinea pig ileum. The format is functional, tissue-based. The method, boiled down: as §3
Assay [18] addresses Mu-type opioid receptor (Mus musculus) (UniProt P42866). The experiment in a line: Agonist potency against Opioid receptor mu 1 expressed as the ratio of the ED40 concentrations of the normorphine and compound in guinea pig ileum. Format: functional, tissue-based. The method, boiled down:
as §3

Assay [19] addresses Mu-type opioid receptor (Cavia porcellus) (UniProt P97266). As to the kind of experiment: Agonist potency against Opioid receptor mu 1 expressed as the ratio of the ED40 concentrations of the DADLE and compound in guinea pig ileum […]. The format is functional, tissue-based. In short, it runs like this: as §3

Activity calls are given as the source filed them. The calls are words filed in the database; no cut-off is given here.

Mu-type opioid receptor (Mus musculus), sequence (P42866 whole entry): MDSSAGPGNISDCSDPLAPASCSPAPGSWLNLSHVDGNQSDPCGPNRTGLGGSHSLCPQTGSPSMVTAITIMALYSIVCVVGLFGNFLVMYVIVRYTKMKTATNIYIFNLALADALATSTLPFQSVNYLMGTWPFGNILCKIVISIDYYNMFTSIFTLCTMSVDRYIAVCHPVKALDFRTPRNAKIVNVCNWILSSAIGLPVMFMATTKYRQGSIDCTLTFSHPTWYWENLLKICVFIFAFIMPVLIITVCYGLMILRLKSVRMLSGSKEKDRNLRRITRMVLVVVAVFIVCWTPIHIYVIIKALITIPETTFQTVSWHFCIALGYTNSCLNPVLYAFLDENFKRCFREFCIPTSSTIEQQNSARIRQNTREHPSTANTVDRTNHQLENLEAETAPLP
Mu-type opioid receptor (Cavia porcellus), sequence (P97266 whole entry): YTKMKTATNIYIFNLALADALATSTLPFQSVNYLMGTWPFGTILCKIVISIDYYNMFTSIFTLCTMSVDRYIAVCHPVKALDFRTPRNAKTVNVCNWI
Kappa-type opioid receptor (Mus musculus), sequence (P33534 whole entry): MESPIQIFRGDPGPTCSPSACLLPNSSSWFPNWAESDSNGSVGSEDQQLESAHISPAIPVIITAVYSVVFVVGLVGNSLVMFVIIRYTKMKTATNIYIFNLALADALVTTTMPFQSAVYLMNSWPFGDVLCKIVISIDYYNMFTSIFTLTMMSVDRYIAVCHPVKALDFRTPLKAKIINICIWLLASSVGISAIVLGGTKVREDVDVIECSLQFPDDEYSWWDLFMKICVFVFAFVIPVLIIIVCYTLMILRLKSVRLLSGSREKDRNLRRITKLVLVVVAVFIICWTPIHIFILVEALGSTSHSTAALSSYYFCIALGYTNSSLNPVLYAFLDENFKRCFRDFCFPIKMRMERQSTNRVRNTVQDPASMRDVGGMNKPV
Mu-type opioid receptor (Homo sapiens), sequence (P35372 whole entry): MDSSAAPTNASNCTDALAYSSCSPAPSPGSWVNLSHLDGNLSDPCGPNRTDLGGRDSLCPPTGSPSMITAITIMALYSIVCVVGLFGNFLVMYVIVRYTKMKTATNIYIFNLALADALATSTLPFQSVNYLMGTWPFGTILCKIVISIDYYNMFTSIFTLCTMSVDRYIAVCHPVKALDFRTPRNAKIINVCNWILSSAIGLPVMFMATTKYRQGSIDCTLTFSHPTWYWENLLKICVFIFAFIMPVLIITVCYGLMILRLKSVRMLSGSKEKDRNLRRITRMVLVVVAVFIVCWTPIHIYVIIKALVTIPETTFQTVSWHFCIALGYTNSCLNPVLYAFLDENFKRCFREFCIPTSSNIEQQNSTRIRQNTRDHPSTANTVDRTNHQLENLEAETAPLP
Opioid receptors; mu & kappa (Homo sapiens), sequence (P35372 whole entry, looked up): as the sequence (P35372 whole entry) above
Opioid receptors; mu & kappa (Homo sapiens), sequence (P41145 whole entry, looked up): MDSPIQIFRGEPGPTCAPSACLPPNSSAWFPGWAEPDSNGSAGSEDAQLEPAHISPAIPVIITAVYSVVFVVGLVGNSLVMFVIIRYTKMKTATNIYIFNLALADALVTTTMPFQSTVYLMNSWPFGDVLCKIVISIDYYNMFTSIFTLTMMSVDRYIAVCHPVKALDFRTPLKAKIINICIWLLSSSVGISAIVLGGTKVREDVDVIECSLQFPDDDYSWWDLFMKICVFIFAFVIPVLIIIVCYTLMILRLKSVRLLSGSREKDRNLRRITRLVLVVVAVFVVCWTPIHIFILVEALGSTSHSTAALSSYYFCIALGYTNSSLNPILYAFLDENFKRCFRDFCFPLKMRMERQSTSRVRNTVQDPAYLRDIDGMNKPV
T1 sequence (P35372 whole entry, looked up): as the sequence (P35372 whole entry) above
T1 sequence (P41143 whole entry, looked up): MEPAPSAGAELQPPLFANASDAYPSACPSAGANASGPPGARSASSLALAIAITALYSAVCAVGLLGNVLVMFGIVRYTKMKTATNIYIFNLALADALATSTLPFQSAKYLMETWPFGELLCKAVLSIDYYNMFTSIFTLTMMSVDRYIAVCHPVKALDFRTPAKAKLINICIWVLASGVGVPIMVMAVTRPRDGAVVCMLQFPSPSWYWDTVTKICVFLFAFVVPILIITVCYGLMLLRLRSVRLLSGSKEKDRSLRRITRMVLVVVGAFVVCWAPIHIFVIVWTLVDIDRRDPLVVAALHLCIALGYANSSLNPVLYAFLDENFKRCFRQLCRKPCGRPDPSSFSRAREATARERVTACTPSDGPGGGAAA
Delta-type opioid receptor (Mus musculus), sequence (P32300 whole entry): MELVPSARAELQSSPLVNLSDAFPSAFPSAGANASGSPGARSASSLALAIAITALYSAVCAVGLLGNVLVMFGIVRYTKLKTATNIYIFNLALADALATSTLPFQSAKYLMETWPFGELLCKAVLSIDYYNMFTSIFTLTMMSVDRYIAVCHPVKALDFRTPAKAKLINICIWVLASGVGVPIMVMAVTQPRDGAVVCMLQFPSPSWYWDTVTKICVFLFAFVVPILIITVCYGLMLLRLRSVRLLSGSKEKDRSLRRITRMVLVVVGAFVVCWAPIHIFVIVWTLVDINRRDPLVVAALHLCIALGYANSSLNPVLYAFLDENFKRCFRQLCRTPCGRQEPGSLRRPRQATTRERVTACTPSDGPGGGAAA

Turning to `CO[C@@]12CCC(=O)C[C@@]13CCN(CC1CC1)[C@@H]2Cc1cccc(OC(C)C)c13`, the Ke in assay [1] amounted to 2410 nM; in assay [4], 11300 nM; in assay [6], 108 nM. The Selectivity ratio amounted to 105 in [2] and 22 in [5]. The Ratio result in assay [3] is “inactive”.
On to `CCO[C@@]12CCC(=O)C[C@@]13CCN(CC1CC1)[C@@H]2Cc1ccc(OC)c(OC)c13`, for which the Ke in [1] came to 5300 nM; in assay [4], 1540 nM; in assay [6] it was 46 nM. Besides, the Ratio in assay [7] turned out to be 0.0015. Besides, the Selectivity ratio amounted to 33 in assay [2] and 115 in assay [5]. Besides, the Ratio result in assay [3] and in assay [8] was “inactive” in each case.
With `C=CCN1CC[C@]23CC(=O)CC[C@@]2(OC)[C@H]1Cc1ccc(OC)c(OC)c13`, the figures for the Ke in assay [1], in [4] and in assay [6] were 3900 nM, 179 nM and 118 nM, respectively. In addition, the Ratio result in assay [3], in [9] and in assay [10] was “inactive” each time.
Regarding `CO[C@@]12CCC(=O)C[C@@]13CCN(CC1CC1)[C@@H]2Cc1cccc(O)c13`, the Ratio was 0.0007 in [11] and 0.001 in assay [12]. Moreover, in assay [13], the Ratio entry was “inactive”.
Consider `C=CCN1CC[C@]23CC(=O)CC[C@@]2(OCC)[C@H]1Cc1cccc(OC)c13`, for which the Ke in [1] worked out at 2560 nM; in assay [4], 3740 nM; in assay [6] it was 81 nM. In assay [7], the Ratio worked out at 0.0004. Further, the Selectivity ratio in assay [2] amounted to 46; in [5], 32. Further, the Ratio entry in assay [3] and in assay [9] was “inactive” throughout.
With `CCO[C@@]12CCC(=O)C[C@@]13CCN(CC1CC1)[C@@H]2Cc1cccc(OC)c13`, the Ke in [1] amounted to 1130 nM; in assay [4] it was 2130 nM; in assay [6], 21.7 nM. The Ratio in assay [7] was determined as 0.0014. In addition, the Selectivity ratio in assay [2] was 98; in assay [5], 52. For the same compound, the Ratio result in [3] and in assay [9] was “inactive” throughout.
As to `COc1ccc2c(c1OC)[C@]13CCN(CC4CC4)[C@H](C2)[C@]1(OC)CCC(=O)C3`, the Ke in assay [1] was determined as 2100 nM; in assay [14] it was 0.744 µM; in [6], 120 nM. Further, the Ratio entry in assay [3], in assay [9] and in [15] was “inactive” each time.
`C=CCN1CC[C@]23CC(=O)CC[C@@]2(OC)[C@H]1Cc1cccc(OC)c13`: the Ke amounted to 6040 nM in assay [1], 6.45 µM in assay [14] and 230 nM in assay [6].
In the case of `CO[C@@]12CCC(=O)[C@@H]3Oc4cccc5c4C31CCN(CC1CC1)[C@@H]2C5`, the Selectivity ratio in [16] is 24. Besides, the Ke in assay [1] came to 648 nM; in assay [14], 4.03 µM; in assay [6], 168 nM.
Consider `C=CCN1CC[C@]23CC(=O)CC[C@@]2(OCC)[C@H]1Cc1ccc(OC)c(OC)c13`, for which the Ratio in assay [17] turned out to be 1; in [7], 0.001. For the same compound, the Ke came out at 6190 nM in [1], 665 nM in [4] and 184 nM in [6]. Also, the values for the Selectivity ratio in assay [2] and in [5] were 3.6 and 34, respectively.
For the compound `COc1cccc2c1[C@]13CCN(CC4CC4)[C@H](C2)[C@]1(OC)CCC(=O)C3`, the Selectivity ratio in assay [2] worked out at 110; in assay [5] it was 28.
As to `CCCCOc1cccc2c1[C@]13CCN(CC4CC4)[C@H](C2)[C@]1(OC)CCC(=O)C3`, the Ke in assay [1] was 811 nM; in assay [14] it was 2.05 µM; in assay [6], 21 nM.
For the compound `CO[C@@]12CCC(=O)C[C@@]13CCN(CC1CC1)[C@@H]2Cc1ccccc13`, the Ratio in [11] was 0.0008; in assay [18] it was 0.0004; in [19], 0.004.
